The values below come from ChEMBL document CHEMBL3865813, “Neolignans from the Arils of Myristica fragrans as Potent Antagonists of CC Chemokine Receptor 3” (J Nat Prod, 2016).

For series [1], the target named is T1, C-C chemokine receptor type 3 (Homo sapiens) (UniProt P51677).
T1 sequence (whole entry): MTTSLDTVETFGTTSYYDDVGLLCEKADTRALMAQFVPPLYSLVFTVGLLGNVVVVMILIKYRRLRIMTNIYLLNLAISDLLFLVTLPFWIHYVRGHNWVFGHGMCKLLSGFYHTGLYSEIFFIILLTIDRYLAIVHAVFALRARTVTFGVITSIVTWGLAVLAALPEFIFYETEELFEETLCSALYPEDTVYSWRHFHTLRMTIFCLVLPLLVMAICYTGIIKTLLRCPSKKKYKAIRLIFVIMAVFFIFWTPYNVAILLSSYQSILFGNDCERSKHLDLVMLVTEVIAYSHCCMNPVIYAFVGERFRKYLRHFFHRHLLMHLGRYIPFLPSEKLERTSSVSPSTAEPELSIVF
As to the kind of experiment: Antagonist activity at human EGFP-fused CCR3 expressed in mouse L1.2 cells assessed as inhibition of CCL11-induced chemotaxis at 1 uM measured after 1.5 hrs by PicoGreen dsDNA reagent-based assay. Format: cell-based. A digest of the protocol:
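Human CCR3 was stably expressed in mouse pre-B L1.2 cells by a retroviral pMX-IRES-EGFP vector, and EGFP+ cells were sorted. Test sample was at 1 μM (DMSO, 0.5% final) with 10 nM CCL11 in lower wells (phenol red-free RPMI/BSA). Cells at 8 × 10^6/mL crossed a 5 μm filter for 1.5 h at 37 °C. Migrated cells were lysed (0.1% Triton X-100) and quantified with PicoGreen. Three experiments, Dunnett's test vs control.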

The species named for another series is Mus musculus. Briefly: Cytotoxicity against mouse L1.2 cells at 1.5 uM. The following applies: l1.2, 1.5 µM. It is filed as toxicity, cell-based.

Each structure is given as a SMILES string. The source made the active and inactive calls. The rule behind the calls is not given here.

For `COc1cc([C@H]2O[C@@H](c3ccc(O)c(OC)c3)[C@H](C)[C@@H]2C)ccc1O`, the inhibition entry in series [1] is “Active”. Consider `C=CCc1cc(OC)c(O[C@H](C)Cc2ccc3c(c2)OCO3)c(OC)c1`, for which the inhibition result in series [1] was “Active”.

Turning to `C=CCc1cc(OC)c(O[C@@H](C)[C@H](OC(C)=O)c2ccc(OC)c(OC)c2)c(OC)c1`, the inhibition result in series [1] is “Active”.

Take `C=CCc1cc(OC)c2c(c1)OCO2`: the inhibition result in series [1] is “Active”.

For the compound `C=CCc1cc(OC)c(O[C@H](C)[C@@H](O)c2cc(OC)c(O)c(OC)c2)c(OC)c1`, the inhibition result in series [1] is “Active”. Also, in the series filed under Mus musculus, the Activity result is “Non-Toxic”. With `COc1cc([C@H]2Oc3c(OC)cc(/C=C/C=O)cc3[C@@H]2C)ccc1O`, in series [1], the inhibition entry was “Active”.

On to `C/C=C/c1cc(OC)c2c(c1)[C@@H](C)[C@H](c1ccc(O)c(OC)c1)O2`, for which, in series [1], the inhibition result was “Active”. Consider `COc1cc([C@H]2O[C@@H](c3ccc(O)c(OC)c3)[C@@H](C)[C@@H]2C)ccc1O`, for which, in series [1], the inhibition entry was “Active”. For the compound `C/C=C/c1cc(OC)c2c(c1)[C@@H](C)[C@H](c1cc(OC)c(O)c(OC)c1)O2`, the inhibition entry in series [1] was “Active”. In the case of `C=CCc1cc(OC)c(O[C@H](C)[C@@H](O)c2ccc3c(c2)OCO3)c(OC)c1`, the inhibition result in series [1] was “Active”.
